Columns and labels:
Format in all cases: functional
[1] = molecular target: Human immunodeficiency virus type 1 reverse transcriptase (Human immunodeficiency virus 1) (UniProt Q72547); experiment: Compound ability to inhibit the production of HIV reverse transcriptase (RT) in preinfected PBL (peripheral blood lymphocytes) at 7 days at a concentration 5 uM
Summary of the method: (§1)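 PBL were infected with HIV-1 for 1 h at 37 °C, washed twice, and resuspended in complete medium with 10% interleukin-2 and anti-human α-interferon (1000 units/mL). Cells were plated at 1×10^6 cells/well with or without compound. At each time point, 50 µL supernatant was taken for RT assay ([³H]dTTP incorporation, cpm).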

[2] = molecular target: Human immunodeficiency virus type 1 reverse transcriptase (Human immunodeficiency virus 1) (UniProt Q72547); experiment: Compounds were evaluated for anti-RT activity by MTT dose and % cell / viability was reported at 9 days of culture
Summary of the method: (§2)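 HIV-1 was preincubated with compound at 25 µM for 60 min at 37 °C, pelleted, and added to CEM-C113 cells (1×10^5 cells/mL) for 60 min at 37 °C. Medium was then replaced without compound. At days 7 and 9, viability was read by MTT assay on 100 µL of cell suspension.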

[3] = molecular target: Human immunodeficiency virus type 1 reverse transcriptase (Human immunodeficiency virus 1) (UniProt Q72547); experiment: Compounds were evaluated for anti-RT activity by MTT dose and % cell / viability was reported at 13 days of culture
[4] = molecular target: Human immunodeficiency virus type 1 reverse transcriptase (Human immunodeficiency virus 1) (UniProt Q72547); experiment: Compound ability to inhibit the production of HIV reverse transcriptase (RT) in preinfected PBL (peripheral blood lymphocytes) at 14 days at a concentration 5 uM; summary of the method: as §1
[5] = molecular target: Human immunodeficiency virus type 1 reverse transcriptase (Human immunodeficiency virus 1) (UniProt Q72547); experiment: Compounds were evaluated for anti-RT activity by MTT dose and %protection was reported at 13 days of culture
CCRF-CEM [6] = experiment: Concentration that reduced by 50% the HIV induced CPE (cytopathic effect) on day 7.; details: Homo sapiens, 168 h, read-out: ED50 (the source's name)
Summary of the method: (§3)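 CEM-C113 cells (1×10^5 cells/mL) were infected with HIV-1 LAV-Bru or mock-infected, with compound dilutions in triplicate, for at least 7 days. Medium with or without drug was renewed every 3–4 days for longer runs. MTT absorbance was read at 540 nm. CD50 = 50% reduction of mock-infected absorbance; ED50 = dose giving 50% protection from CPE. Values are averages of at least two experiments.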

[7] = molecular target: Human immunodeficiency virus type 1 reverse transcriptase (Human immunodeficiency virus 1) (UniProt Q72547); experiment: Compound ability to inhibit the production of HIV reverse transcriptase (RT) in preinfected PBL (peripheral blood lymphocytes) at 10 days at a concentration 5 uM; summary of the method: as §1
[8] = molecular target: Human immunodeficiency virus type 1 reverse transcriptase (Human immunodeficiency virus 1) (UniProt Q72547); experiment: Compound ability to inhibit the production of HIV reverse transcriptase (RT) in culture supernatant of monocytic U937 on at 11 days at a concentration 1 uM
Summary of the method: (§4)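 HIV-1-infected monocytic U937 cultures were kept up to 14 days with compound. Supernatant RT activity was measured as for CEM-C113, as [³H] cpm/50 µL. % inhibition = 100 − 100 × (cpm of treated samples / cpm of control virus).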

[9] = molecular target: Human immunodeficiency virus type 1 reverse transcriptase (Human immunodeficiency virus 1) (UniProt Q72547); experiment: Compound ability to inhibit the production of HIV reverse transcriptase (RT) in preinfected PBL (peripheral blood lymphocytes) at 14 days at a concentration 1 uM; summary of the method: as §1
[10] = molecular target: Human immunodeficiency virus type 1 reverse transcriptase (Human immunodeficiency virus 1) (UniProt Q72547); experiment: Compounds were evaluated for anti-RT activity at 9 days of culture
Summary of the method: (§5)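 HIV-1 (12 500 CCID50) was preincubated with compound at 25 µM final for 60 min at 37 °C, pelleted by ultracentrifugation and resuspended. RT was measured at once with poly(rA)-oligo(dT) and ³H-dTTP (1 h, 37 °C, cpm). Treated virus was then put on CEM-C113 cells for 60 min and replaced with compound-free medium. Supernatant RT was read at days 7 and 9.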

[11] = molecular target: Human immunodeficiency virus type 1 reverse transcriptase (Human immunodeficiency virus 1) (UniProt Q72547); experiment: Compounds were evaluated for anti-RT activity by MTT dose and % cell / viability was reported at 7 days of culture; summary of the method: as §2
CCRF-CEM [12] = experiment: Concentration required to reduce the viability of uninfected cells (CEM-CL13) by 50% on day 11.; details: Homo sapiens, 264 h, read-out: CD50 (the source's name); summary of the method: as §3
CCRF-CEM [13] = experiment: Concentration that reduced by 50% the HIV induced CPE (cytopathic effect) on day 22.; details: Homo sapiens, 528 h, read-out: ED50 (the source's name); summary of the method: as §3
[14] = molecular target: Human immunodeficiency virus type 1 reverse transcriptase (Human immunodeficiency virus 1) (UniProt Q72547); experiment: Compound ability to inhibit the production of HIV reverse transcriptase (RT) in culture supernatant of monocytic U937 on at 7 days at a concentration 1 uM; summary of the method: as §4
[15] = molecular target: Human immunodeficiency virus type 1 reverse transcriptase (Human immunodeficiency virus 1) (UniProt Q72547); experiment: Compound ability to inhibit the production of HIV reverse transcriptase (RT) in culture supernatant of CEM-CL13 on at 15 days at a concentration 0.2 uM
Summary of the method: (§6)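 CEM-C113 cells in RPMI 1640 with 5% heat-inactivated FCS and polybrene (2 µg/mL) were plated at 1×10^5 cells/mL with compound in PBS, in triplicate, and infected with HIV-1 LAV-Bru. From day 7, every 3–4 days, fresh medium with or without drug was added and 50 µL supernatant was taken for RT microassay. The RT microassay used poly(rA)-oligo(dT) and (methyl-³H)dTTP for 1 h at 37 °C, with TCA precipitation, read as cpm/50 µL.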

[16] = molecular target: Human immunodeficiency virus type 1 reverse transcriptase (Human immunodeficiency virus 1) (UniProt Q72547); experiment: Compounds were evaluated for anti-RT activity at 0 days of culture; summary of the method: as §5
[17] = molecular target: Human immunodeficiency virus type 1 reverse transcriptase (Human immunodeficiency virus 1) (UniProt Q72547); experiment: Compound ability to inhibit the production of HIV reverse transcriptase (RT) in preinfected PBL (peripheral blood lymphocytes) at 7 days at a concentration 1 uM; summary of the method: as §1
[18] = molecular target: Human immunodeficiency virus type 1 reverse transcriptase (Human immunodeficiency virus 1) (UniProt Q72547); experiment: Compounds were evaluated for anti-RT activity by MTT dose and %protection was reported at 9 days of culture; summary of the method: as §2
CCRF-CEM [19] = experiment: Concentration required to reduce the viability of uninfected cells (CEM-CL13) by 50% on day 19.; details: Homo sapiens, 456 h, read-out: CD50 (the source's name); summary of the method: as §3
[20] = molecular target: Human immunodeficiency virus type 1 reverse transcriptase (Human immunodeficiency virus 1) (UniProt Q72547); experiment: Percent inhibition evaluated for anti-RT activity at 7 days of culture; parameters: concentration or dose not given beside the values; details: concentration not given here; summary of the method: as §5
[21] = molecular target: Human immunodeficiency virus type 1 reverse transcriptase (Human immunodeficiency virus 1) (UniProt Q72547); experiment: Compound ability to inhibit the production of HIV reverse transcriptase (RT) in culture supernatant of CEM-CL13 on at 26 days at a concentration 0.2 uM; summary of the method: as §6
[22] = molecular target: Human immunodeficiency virus type 1 reverse transcriptase (Human immunodeficiency virus 1) (UniProt Q72547); experiment: Compound ability to inhibit the production of HIV reverse transcriptase (RT) in culture supernatant of CEM-CL13 on at 7 days at a concentration 0.2 uM; summary of the method: as §6
CCRF-CEM [23] = experiment: Concentration that reduced by 50% the HIV induced CPE (cytopathic effect) on day 19.; details: Homo sapiens, 456 h, read-out: ED50 (the source's name); summary of the method: as §3
CCRF-CEM [24] = experiment: Concentration that reduced by 50% the HIV induced CPE (cytopathic effect) on day 11.; details: Homo sapiens, 264 h, read-out: ED50 (the source's name); summary of the method: as §3
[25] = molecular target: Human immunodeficiency virus type 1 reverse transcriptase (Human immunodeficiency virus 1) (UniProt Q72547); experiment: Percent inhibition evaluated for anti-RT activity at 0 days of culture; parameters: concentration or dose not given beside the values; details: concentration not given here; summary of the method: as §5
[26] = molecular target: Human immunodeficiency virus type 1 reverse transcriptase (Human immunodeficiency virus 1) (UniProt Q72547); experiment: Compound ability to inhibit the production of HIV reverse transcriptase (RT) in culture supernatant of monocytic U937 on at 14 days at a concentration 1 uM; summary of the method: as §4
[27] = molecular target: Human immunodeficiency virus type 1 reverse transcriptase (Human immunodeficiency virus 1) (UniProt Q72547); experiment: Percent inhibition measured as the production of HIV reverse transcriptase (RT) in culture supernatant of monocytic U937 on at 14 days at a concentration 1 uM
Summary of the method: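 U937 cells in RPMI 1640 with 5% heat-inactivated FCS, penicillin, streptomycin and polybrene (2 μg/mL), 37 °C, 5% CO2. Infected with HIV-1 LAV-Bru; compounds diluted in PBS. 50 μL supernatant aliquots were assayed for RT: 1 h, 37 °C, pH 7.8, Mg2+, poly(rA)-oligo(dT), [3H]dTTP, TCA-pyrophosphate stop, filter counting. % inhibition = 100 − 100 × (treated cpm / virus-control cpm).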

Row | SMILES | Activity (c.p.m. 50ul-1) [1] | Cell viability [2] | Cell viability [3] | Activity (c.p.m. 50ul-1) [4] | Protection [5] | EC50 (CCRF-CEM [6]) | Activity (c.p.m. 50ul-1) [7] | Activity (c.p.m. 50ul-1) [8] | Activity (c.p.m. 50ul-1) [9] | Activity (c.p.m. 50ul-1) [10] | Cell viability [11] | CC50 (CCRF-CEM [12]) | EC50 (CCRF-CEM [13]) | Activity (c.p.m. 50ul-1) [14] | Activity (c.p.m. 50ul-1) [15] | Activity (c.p.m. 50ul-1) [16] | Activity (c.p.m. 50ul-1) [17] | Protection [18] | CC50 (CCRF-CEM [19]) | inhibition [20] | other results
1 | Cc1cn([C@H]2C[C@H](N=[N+]=[N-])[C@@H](COP(=O)(O)OCCO[C@H]3O[C@H](CO)[C@@H](O)[C@H](O)[C@@H]3O)O2)c(=O)[nH]c1=O | 855 | 28% | 20% | 471 | 7% | 160 nM | 1100 | 174000 | 39700 | 39000 | 39% | 28000 nM | 600 nM | 306000 | 2600 | 30000 | 923 | 12% | 30000 nM | 25% | Activity (c.p.m. 50ul-1) [21]: 70000; Activity (c.p.m. 50ul-1) [22]: 4400; EC50 (CCRF-CEM [23]): 140 nM; EC50 (CCRF-CEM [24]): 150 nM; inhibition [25]: 0%; Activity (c.p.m. 50ul-1) [26]: 25000; inhibition [27]: 0%
2 | Cc1cn([C@H]2C[C@H](N=[N+]=[N-])[C@@H](COP(=O)(O)OC[C@H]3OC(O)[C@@H](O)[C@@H](O)[C@@H]3O)O2)c(=O)[nH]c1=O (stereo partly specified) | 967 | 36% | 18% | 4130 | 3% | 130 nM | 936 | 137000 | 46100 | 34000 | 54% | 28000 nM | 600 nM | 425000 | 1700 | 25000 | 943 | 22% | 24000 nM | 62% | Activity (c.p.m. 50ul-1) [21]: 85000; Activity (c.p.m. 50ul-1) [22]: 3400; EC50 (CCRF-CEM [23]): 200 nM; EC50 (CCRF-CEM [24]): 200 nM; inhibition [25]: 0%; Activity (c.p.m. 50ul-1) [26]: 22500; inhibition [27]: 0%
3 | Cc1cn([C@H]2C[C@H](N=[N+]=[N-])[C@@H](COP(=O)(O)OC[C@H]3OC(O)[C@H](O)[C@@H](O)[C@@H]3O)O2)c(=O)[nH]c1=O (stereo partly specified) | 890 | 34% | 17% | 732 | 0% | 200 nM | 798 | 145000 | 408 | 28000 | 50% | 35000 nM | 900 nM | 158000 | 750 | 32000 | 1010 | 13% | 38000 nM | 70% | Activity (c.p.m. 50ul-1) [21]: 65000; Activity (c.p.m. 50ul-1) [22]: 1600; EC50 (CCRF-CEM [23]): 700 nM; EC50 (CCRF-CEM [24]): 160 nM; inhibition [25]: 0%; Activity (c.p.m. 50ul-1) [26]: 17000; inhibition [27]: 9%

Source: ChEMBL document CHEMBL1125259, “Lipophilic glycosyl phosphotriester derivatives of AZT: synthesis, NMR transmembrane transport study, and antiviral activity” (1991)
